Results from ChEMBL document CHEMBL4346709, “Design and Optimization Leading to an Orally Active TTK Protein Kinase Inhibitor with Robust Single Agent Efficacy” (J Med Chem, 2019).
The source made the active and inactive calls. No cut-off for these calls is given here.

Experiments:
[1] = target: T1, Dual specificity protein kinase TTK (Homo sapiens, UniProt P33981); assay: Inhibition of Kinase Tracer 236 binding to recombinant human full-length GST-tagged TTk expressed in baculovirus expression system measured after 1 hr by LanthaScreen Eu--kinase binding assay
T1 sequence (P33981 whole entry): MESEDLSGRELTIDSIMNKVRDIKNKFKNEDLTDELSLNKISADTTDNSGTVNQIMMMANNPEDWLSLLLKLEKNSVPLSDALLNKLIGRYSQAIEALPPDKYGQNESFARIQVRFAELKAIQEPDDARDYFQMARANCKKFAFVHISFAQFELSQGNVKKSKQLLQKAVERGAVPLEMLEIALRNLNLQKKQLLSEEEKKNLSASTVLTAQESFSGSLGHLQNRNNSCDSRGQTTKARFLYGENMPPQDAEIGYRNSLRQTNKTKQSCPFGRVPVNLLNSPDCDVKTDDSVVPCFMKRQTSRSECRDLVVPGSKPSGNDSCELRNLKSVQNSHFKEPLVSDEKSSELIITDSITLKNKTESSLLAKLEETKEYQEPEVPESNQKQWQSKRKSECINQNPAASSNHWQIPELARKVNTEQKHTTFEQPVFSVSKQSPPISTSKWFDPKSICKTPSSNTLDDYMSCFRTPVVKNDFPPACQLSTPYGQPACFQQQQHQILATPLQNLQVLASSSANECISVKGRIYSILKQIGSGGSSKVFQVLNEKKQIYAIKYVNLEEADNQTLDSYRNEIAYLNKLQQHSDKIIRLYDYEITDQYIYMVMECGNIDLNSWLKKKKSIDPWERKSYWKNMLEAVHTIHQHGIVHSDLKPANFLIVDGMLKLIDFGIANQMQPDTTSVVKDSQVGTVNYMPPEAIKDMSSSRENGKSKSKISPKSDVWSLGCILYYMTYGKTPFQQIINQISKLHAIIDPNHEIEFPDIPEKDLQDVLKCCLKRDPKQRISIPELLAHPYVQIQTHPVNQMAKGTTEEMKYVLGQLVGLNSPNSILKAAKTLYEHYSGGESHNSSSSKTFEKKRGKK

[2] = target: T1, Dual specificity protein kinase TTK; assay: Inhibition of TTK in human CAL51 cells assessed as decrease in phosphorylated KNL-1 T943 levels after 1 hr by Western blot analysis; format: cell-based
[3] = target: Leucine-rich repeat serine/threonine-protein kinase 2 (Homo sapiens, UniProt Q5S007); assay: Inhibition of recombinant human GST-tagged LRRK2 catalytic domain (970 to 2527 residues) expressed in baculovirus expression system using LRRKtide as substrate measured after 1 hr by Alexa fluor-647 ADP tracer-based ADAPTA assay
Chain of Leucine-rich repeat serine/threonine-protein kinase 2 (Q5S007 whole entry, the tested form may be a part): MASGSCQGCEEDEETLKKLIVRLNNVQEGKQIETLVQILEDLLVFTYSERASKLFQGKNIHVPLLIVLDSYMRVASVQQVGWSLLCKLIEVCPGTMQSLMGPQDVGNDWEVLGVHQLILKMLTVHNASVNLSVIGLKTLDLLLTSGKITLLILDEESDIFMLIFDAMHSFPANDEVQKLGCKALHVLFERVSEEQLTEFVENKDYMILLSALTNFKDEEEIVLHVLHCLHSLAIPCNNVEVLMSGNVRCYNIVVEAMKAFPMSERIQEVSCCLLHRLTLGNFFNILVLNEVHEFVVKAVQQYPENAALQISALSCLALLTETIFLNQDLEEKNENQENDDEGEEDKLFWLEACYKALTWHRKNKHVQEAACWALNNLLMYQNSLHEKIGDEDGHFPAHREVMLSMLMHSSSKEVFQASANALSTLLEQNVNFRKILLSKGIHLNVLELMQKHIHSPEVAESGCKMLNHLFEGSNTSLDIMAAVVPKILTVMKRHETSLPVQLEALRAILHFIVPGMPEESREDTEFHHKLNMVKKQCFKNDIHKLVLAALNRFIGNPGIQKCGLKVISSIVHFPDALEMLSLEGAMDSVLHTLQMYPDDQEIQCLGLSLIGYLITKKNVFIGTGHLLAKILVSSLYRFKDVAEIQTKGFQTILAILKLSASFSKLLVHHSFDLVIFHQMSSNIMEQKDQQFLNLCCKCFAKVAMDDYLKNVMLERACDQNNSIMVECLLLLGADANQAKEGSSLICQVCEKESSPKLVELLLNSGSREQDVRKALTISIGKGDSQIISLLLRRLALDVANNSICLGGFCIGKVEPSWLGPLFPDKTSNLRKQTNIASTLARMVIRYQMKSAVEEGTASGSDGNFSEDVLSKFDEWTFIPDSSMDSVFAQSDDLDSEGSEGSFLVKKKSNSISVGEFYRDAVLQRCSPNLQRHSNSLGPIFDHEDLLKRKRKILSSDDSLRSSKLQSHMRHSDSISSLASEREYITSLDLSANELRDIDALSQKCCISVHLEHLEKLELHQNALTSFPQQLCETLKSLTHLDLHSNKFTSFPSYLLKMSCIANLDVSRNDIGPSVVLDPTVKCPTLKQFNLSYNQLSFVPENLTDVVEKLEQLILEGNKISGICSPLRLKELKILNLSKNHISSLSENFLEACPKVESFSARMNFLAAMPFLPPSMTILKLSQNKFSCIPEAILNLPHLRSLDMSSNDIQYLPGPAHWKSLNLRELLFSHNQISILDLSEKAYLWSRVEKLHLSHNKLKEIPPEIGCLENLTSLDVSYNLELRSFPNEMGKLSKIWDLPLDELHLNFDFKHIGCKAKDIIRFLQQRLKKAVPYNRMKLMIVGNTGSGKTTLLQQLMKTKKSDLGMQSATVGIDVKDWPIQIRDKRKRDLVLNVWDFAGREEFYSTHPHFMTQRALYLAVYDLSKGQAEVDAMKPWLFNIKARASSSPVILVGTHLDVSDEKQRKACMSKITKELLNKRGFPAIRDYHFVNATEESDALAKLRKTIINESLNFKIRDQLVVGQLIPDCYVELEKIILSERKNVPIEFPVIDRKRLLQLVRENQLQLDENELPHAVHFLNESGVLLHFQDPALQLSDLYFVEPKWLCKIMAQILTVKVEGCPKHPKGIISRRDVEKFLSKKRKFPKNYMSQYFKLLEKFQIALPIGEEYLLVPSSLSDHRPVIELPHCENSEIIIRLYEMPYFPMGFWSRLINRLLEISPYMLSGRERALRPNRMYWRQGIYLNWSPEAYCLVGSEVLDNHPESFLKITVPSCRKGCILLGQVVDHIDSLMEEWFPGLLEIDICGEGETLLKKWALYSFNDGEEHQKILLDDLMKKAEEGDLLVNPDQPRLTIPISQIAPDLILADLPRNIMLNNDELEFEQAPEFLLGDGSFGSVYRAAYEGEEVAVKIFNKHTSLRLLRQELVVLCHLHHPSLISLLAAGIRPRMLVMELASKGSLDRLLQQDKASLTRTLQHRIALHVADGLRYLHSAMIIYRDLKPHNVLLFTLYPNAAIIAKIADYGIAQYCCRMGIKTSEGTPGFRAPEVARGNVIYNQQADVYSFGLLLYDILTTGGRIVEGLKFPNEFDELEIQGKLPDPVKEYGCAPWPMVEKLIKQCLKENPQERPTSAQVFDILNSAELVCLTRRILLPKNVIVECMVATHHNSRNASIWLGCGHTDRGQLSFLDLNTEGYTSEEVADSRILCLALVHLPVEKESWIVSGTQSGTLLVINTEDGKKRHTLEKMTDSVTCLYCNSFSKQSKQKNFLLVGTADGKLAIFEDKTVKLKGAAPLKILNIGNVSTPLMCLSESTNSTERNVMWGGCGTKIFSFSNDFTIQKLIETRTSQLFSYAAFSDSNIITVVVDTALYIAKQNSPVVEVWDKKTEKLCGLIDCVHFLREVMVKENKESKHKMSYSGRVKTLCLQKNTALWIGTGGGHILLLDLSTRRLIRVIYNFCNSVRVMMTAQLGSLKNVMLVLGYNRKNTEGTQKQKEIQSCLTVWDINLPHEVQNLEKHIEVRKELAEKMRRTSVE

LRRK2 = LRRK2 (Homo sapiens, UniProt Q5S007); assay: Inhibition of recombinant human GST-tagged LRRK2 catalytic domain (970 to 2527 residues) expressed in baculovirus expression system at 3 uM using LRRKtide as substrate measured after 1 hr by Alexa fluor-647 ADP tracer-based ADAPTA assay relative to control; conditions: probe LRRKtide
Chain of LRRK2 (Q5S007 whole entry, the tested form may be a part): as above
How it was run: (§1)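 Kinase selectivity panel: single-point assessment at 3 µM, n=1.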

[4] = target: T2, Mitogen-activated protein kinase 9 (Homo sapiens, UniProt P45984); assay: Inhibition of recombinant human full length His-tagged JNK2 expressed in baculovirus expression system by Z'-LYTE assay
Target sequence in this assay (P45984 whole entry): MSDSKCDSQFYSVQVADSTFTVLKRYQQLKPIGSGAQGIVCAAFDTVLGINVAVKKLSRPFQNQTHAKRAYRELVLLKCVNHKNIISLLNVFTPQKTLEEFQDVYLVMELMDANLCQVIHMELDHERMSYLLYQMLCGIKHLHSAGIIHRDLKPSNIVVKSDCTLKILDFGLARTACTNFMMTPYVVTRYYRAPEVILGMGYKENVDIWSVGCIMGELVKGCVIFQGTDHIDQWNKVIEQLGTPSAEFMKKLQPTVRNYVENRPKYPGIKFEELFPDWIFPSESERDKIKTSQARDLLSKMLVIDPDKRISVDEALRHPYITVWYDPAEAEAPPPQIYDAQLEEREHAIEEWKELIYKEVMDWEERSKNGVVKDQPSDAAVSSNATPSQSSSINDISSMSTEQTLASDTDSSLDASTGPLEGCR

[5] = target: T2, Mitogen-activated protein kinase 9; assay: Inhibition of recombinant human full length His-tagged JNK2 expressed in baculovirus expression system at 3 uM by Z'-LYTE assay relative to control; how it was run: as §1
Target sequence in this assay (P45984 whole entry, looked up): as the sequence (P45984 whole entry) above

[6] = target: Mitogen-activated protein kinase 10 (Homo sapiens, UniProt P53779); assay: Inhibition of recombinant human full length N-terminal GST-tagged JNK3 expressed in baculovirus expression system by Z'-LYTE assay
Chain of Mitogen-activated protein kinase 10 (P53779 whole entry): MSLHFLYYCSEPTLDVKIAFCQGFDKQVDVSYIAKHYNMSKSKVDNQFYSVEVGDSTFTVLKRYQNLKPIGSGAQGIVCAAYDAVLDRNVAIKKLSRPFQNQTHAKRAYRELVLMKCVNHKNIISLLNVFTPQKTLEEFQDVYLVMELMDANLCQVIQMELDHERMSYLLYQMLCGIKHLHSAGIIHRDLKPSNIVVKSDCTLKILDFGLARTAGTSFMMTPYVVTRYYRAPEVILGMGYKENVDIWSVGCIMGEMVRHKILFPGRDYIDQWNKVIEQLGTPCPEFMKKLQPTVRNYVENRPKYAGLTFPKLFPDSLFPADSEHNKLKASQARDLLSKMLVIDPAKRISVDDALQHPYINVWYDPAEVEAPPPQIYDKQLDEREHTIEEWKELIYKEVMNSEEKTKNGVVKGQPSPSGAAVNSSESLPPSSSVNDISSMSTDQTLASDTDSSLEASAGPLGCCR

[7] = target: T3, Testis-specific serine/threonine-protein kinase 1 (Homo sapiens) (UniProt Q9BXA7); assay: Inhibition of recombinant human full length His-tagged TSSK1 expressed in baculovirus expression system at 3 uM by Z'-LYTE assay relative to control; how it was run: as §1
T3 sequence (whole entry): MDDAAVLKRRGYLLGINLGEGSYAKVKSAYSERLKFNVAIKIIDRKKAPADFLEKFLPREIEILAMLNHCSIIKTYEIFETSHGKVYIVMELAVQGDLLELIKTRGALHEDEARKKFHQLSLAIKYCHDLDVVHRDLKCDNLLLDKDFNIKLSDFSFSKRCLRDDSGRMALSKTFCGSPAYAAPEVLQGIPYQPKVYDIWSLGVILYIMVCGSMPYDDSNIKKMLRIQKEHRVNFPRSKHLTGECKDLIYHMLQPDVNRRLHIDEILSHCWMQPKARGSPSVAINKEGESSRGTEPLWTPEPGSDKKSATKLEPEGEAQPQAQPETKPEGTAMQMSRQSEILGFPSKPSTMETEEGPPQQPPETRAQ

CAL-51 [8] = assay: Antitumor activity against human CAL51 cells xenografted in CB17 SCID mouse assessed as tumor growth inhibition at 30 mg/kg, po administered every seven days for 16 days and measured twice per week up to 31 days by caliper method relative to control; format: functional; conditions: CAL-51, po, read-out: TGI
How it was run: (§2)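 Female CB17 SCID mice, 6-8 weeks old, inoculated subcutaneously with 2×10^6 CAL-51 cells. Oral dosing once weekly (QW) at 30-120 mg/kg, or 30 mg/kg BID QW, for 16 days, against vehicle control. Tumour long and short axes measured twice weekly by digital caliper; volume = width² × length/2. Values are TGI; data are mean ± SEM.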

CAL-51 [9] = assay: Antitumor activity against human CAL51 cells xenografted in CB17 SCID mouse assessed as tumor growth inhibition at 30 mg/kg, po […] for 16 days and measured twice per week up to 31 days by caliper method relative to control; format: functional; conditions: CAL-51, po, read-out: TGI; how it was run: as §2
[10] = Toxicity in CB17 SCID mouse xenografted with human CAL51 cells assessed as loss of body weight at 30 mg/kg, po […] for 16 days and measured up to 31 days; format: organism-based; conditions: in vivo
How it was run: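 Female CB17 SCID mice bearing subcutaneous CAL-51 xenografts (2×10^6 cells). Oral dosing once weekly at 30-120 mg/kg, or 30 mg/kg BID once weekly, for 16 days. Body weight loss tracked alongside tumour measurements, against vehicle.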

Mus musculus = assay: Inhibition of mitosis in human CAL51 cells xenografted in CB17 SCID mouse assessed reduction in pHH3 ser10 level at 30 mg/kg, po administered as single dose measured up to 48 hrs by MSD electrochemiluminescent immunoassay; format: functional, organism-based
How it was run: (§3)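 CB17 SCID mice bearing CAL-51 tumours of 300-500 mm3 given compound orally. At preset time points the mice were euthanised and the tumours dissected and snap-frozen in liquid nitrogen. pHH3 Ser10 or cleaved caspase measured by MSD electrochemiluminescent immunoassay kit. Data are mean ± SEM.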

CAL-51 [11] = assay: Induction of apoptosis in human CAL51 cells xenografted in CB17 SCID mouse assessed as activation of cleaved caspase-3 at 10 mg/kg, po measured after 1 to 48 hrs by MSD electrochemiluminescent immunoassay relative to control; format: functional; how it was run: as §3
Homo sapiens = species: Homo sapiens; assay: Selectivity ratio of IC50 for inhibition of recombinant human GST-tagged LRRK2 G2019S mutant catalytic domain (970 to 2527 residues) expressed in baculovirus expression system to IC50 for inhibition of Kinase Tracer 236 binding to recombinant human full-length GST-tagged TTk expressed in baculovirus expression system

Q: Which results are given for `C[C@@H](Oc1cc(C(=O)N(C)C)ccc1Nc1nc(O[C@H]2CC[C@@](C)(O)CC2)c2c(Cl)c[nH]c2n1)C(F)(F)F`?
A: IC50 [1]: 700 pM; IC50 [2]: 30000 pM; IC50 [3]: 1 pM; inhibition at 1 h, 3 µM (LRRK2): > 80%; IC50 [4]: 59 pM; inhibition [5]: > 80%; IC50 [6]: 107 pM; inhibition [7]: > 80%; inhibition in vivo at 30 mg/kg (CAL-51 [8]): 59%; inhibition in vivo at 30 mg/kg (CAL-51 [9]): 84%; Activity [10]: Non-Toxic; inhibition (Mus musculus): Active; Activity (CAL-51 [11]): 159%; Ratio IC50 (Homo sapiens): < 100
